In ChEMBL document CHEMBL4261559, “Small molecule piperazinyl-benzimidazole antagonists of the gonadotropin-releasing hormone (GnRH) receptor” (Medchemcomm, 2017):

Legend:
[1] = molecular target: T1, Gonadotropin-releasing hormone receptor (Homo sapiens, UniProt P30968); assay: Antagonist activity at N-terminal FLAG-tagged human full-length GnRHR expressed in HEK293T cells assessed as inhibition of GnRH-induced calcium mobilization preincubated for 15 mins followed by agonist addition by FLIPR assay; type: functional, cell-based
T1 sequence (P30968 whole entry): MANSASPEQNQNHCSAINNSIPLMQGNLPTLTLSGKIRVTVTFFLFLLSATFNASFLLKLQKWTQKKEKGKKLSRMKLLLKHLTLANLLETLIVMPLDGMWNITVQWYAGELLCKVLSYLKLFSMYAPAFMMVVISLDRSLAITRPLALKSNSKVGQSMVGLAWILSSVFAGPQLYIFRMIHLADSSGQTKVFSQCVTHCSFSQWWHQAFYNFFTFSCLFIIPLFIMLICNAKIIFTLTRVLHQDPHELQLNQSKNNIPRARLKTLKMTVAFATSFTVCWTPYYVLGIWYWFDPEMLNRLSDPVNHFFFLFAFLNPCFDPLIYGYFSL

[2] = Thermodynamic solubility of compound in simulated gastric fluid at pH 1.2 after 24 hrs by LC-QTOFMS analysis; type: physicochemical; conditions: simulated gi fluid, pH 1.2, 24 h
How it was run: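 Solid sample was suspended in 450 uL of buffer to about 2 mg/mL and shaken at 200 RPM for 24 h at ambient temperature (22.6-25.0 °C). The suspension was filtered, and the filtrate was diluted as needed (undiluted up to 10000x). Filtrate was quantified by LC-QTOFMS against a calibration curve prepared from a 10 mM DMSO stock. Two reference standards were run in triplicate in each medium.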

| SMILES | IC50 [1] [nM] | Ki [1] [nM] | Therm_solubility [2] [µg/mL] |
| --- | --- | --- | --- |
| CC(C)(C)c1ccc(-c2nc3c(N4CCN(Cc5cn(-c6ccc(F)cc6)nn5)CC4)cccc3[nH]2)cc1 | 20000 | 410 |  |
| CC(C)(C)c1ccc(-c2nc3c(N4CCN(Cc5cn([C@@H]6O[C@H](CO)[C@@H](O)[C@H](O)[C@H]6O)nn5)CC4)cccc3[nH]2)cc1 | > 10000 | > 1000 |  |
| CC(C)(C)c1ccc(-c2nc3c(N4CCN(CCF)CC4)cccc3[nH]2)cc1 | 12600 | 254 |  |
| C#CCN1CCN(c2cccc3[nH]c(-c4ccc(C(C)(C)C)cc4)nc23)CC1 | 20000 | 395 |  |
| CC(C)(C)c1ccc(-c2nc3c(N4CCN(Cc5cccc6nccnc56)CC4)cccc3[nH]2)cc1 | 631 | 12.2 |  |

Continued, in another order:

| IC50 [1] [nM] | Ki [1] [nM] | SMILES | Therm_solubility [2] [µg/mL] |
| --- | --- | --- | --- |
| 794 | 13.8 | CC(C)(C)c1ccc(-c2nc3c(N4CCN(Cc5cn(CCF)nn5)CC4)cccc3[nH]2)cc1 | 2.098 |
| 5010 | 104 | CC(C)(C)c1ccc(-c2nc3c(N4CCN(Cc5cn(-c6nc7ccccc7[nH]6)nn5)CC4)cccc3[nH]2)cc1 |  |
| 7940 | 157 | CC(=O)N[C@@H]1[C@@H](OC(C)=O)[C@H](OC(C)=O)[C@@H](COC(C)=O)O[C@H]1n1cc(CN2CCN(c3cccc4[nH]c(-c5ccc(C(C)(C)C)cc5)nc34)CC2)nn1 |  |
| 10000 | 186 | CC(C)(C)OC(=O)N[C@@H](Cn1cc(CN2CCN(c3cccc4[nH]c(-c5ccc(C(C)(C)C)cc5)nc34)CC2)nn1)C(=O)O |  |
| 1000 | 19 | COc1cc(OC)c(NC(=O)c2ccc(Cc3cc4c(cc3C)C(C)(C)CCC4(C)C)o2)c(OC)c1 |  |
